This is an account of results in ChEMBL document CHEMBL1152351, “Synthesis of a series of novel dihydroartemisinin derivatives containing a substituted chalcone with greater cytotoxic effects in leukemia cells” (Bioorg Med Chem Lett, 2009).

Assay [1] deals with HL-60. Description: Inhibition of human HL60 cell proliferation after 72 hrs by trypan blue exclusion assay. Type of assay: functional. The method, boiled down: (§1)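 HL-60 cells treated 72 h, then counted with trypan blue exclusion. IG50 is the concentration giving 50% inhibition of proliferation. IC50 is the concentration giving 50% loss of viability.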
Assay [2] has as its system HL-60. Description: Cytotoxicity against human HL60 cells after 72 hrs by trypan blue exclusion assay. Conditions: HL-60, 72 h. Type of assay: functional, cell-based. The method, boiled down: as §1
Assay [3] deals with HL-60. As to the kind of experiment: Growth inhibition of human HL60 cells at 1 uM after 72 hrs by trypan blue exclusion assay. Type of assay: functional, cell-based.
The test system of assay [4] is P388. As to the kind of experiment: Growth inhibition of mouse P388 cells after 72 hrs by trypan blue exclusion assay. Type of assay: functional.
Assay [5] concerns P388. Description: Growth inhibition of adriamycin-resistant mouse P388 cells after 72 hrs by trypan blue exclusion assay. Type of assay: functional.
In assay [6] the test system is HL-60. As to the kind of experiment: Induction of apoptosis in human HL60 cells assessed as occurrence of nuclear shrinkage, blebbing and apoptotic bodies at 0.2 uM after 24 hrs by acridine orange and ethidium bromide staining. Type of assay: functional. The method, boiled down: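 HL-60 cells exposed 12 h and 24 h, stained with acridine orange and ethidium bromide, and viewed by fluorescence microscopy. Cells showing nuclear shrinkage, blebbing or apoptotic bodies were scored apoptotic. Percentage taken from 300 cells counted. Mean ± SD of three independent experiments.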

Assay [7] relates to HL-60. Description: Cell cycle arrest in human HL60 cells assessed as accumulation at subG1 phase at 0.8 uM after 24 hrs using propidium iodide staining by flow cytometry. Type of assay: functional. The method, boiled down: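 HL-60 cells exposed 24 h; propidium iodide staining, then flow cytometry. The subG1 population is scored as apoptotic cells. Mean ± SD from three independent experiments.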
On the technique in general: A flow cytometer gives signals particle by particle.

For assay [8], the system named is HL-60. Description: Induction of apoptosis in human HL60 cells assessed as DNA fragmentation at 0.8 uM after 24 hrs using ethidium bromide staining by DNA gel electrophoresis. Type of assay: functional, cell-based. The method, boiled down:
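HL-60 cells exposed 24 h. DNA resolved by gel electrophoresis and the fragmented DNA visualized by ethidium bromide staining.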

The subject of assay [9] is HL-60. Description: Induction of apoptosis in human HL60 cells assessed as occurrence of nuclear shrinkage, blebbing and apoptotic bodies at 2 uM after 24 hrs by acridine orange and ethidium bromide staining. Type of assay: functional, cell-based. The method, boiled down: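 HL-60 cells treated 12 h and 24 h; stained with acridine orange and ethidium bromide, fluorescence microscopy; cells with nuclear shrinkage, blebbing or apoptotic bodies counted as apoptotic among 300 cells observed; percentage calculated. Three independent experiments, mean ± SD.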

The subject of assay [10] is HL-60. As to the kind of experiment: Cell cycle arrest in human HL60 cells assessed as accumulation at subG1 phase at 4 uM after 24 hrs using propidium iodide staining by flow cytometry. Type of assay: functional, cell-based. The method, boiled down: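 HL-60 cells exposed 24 h; propidium iodide staining, flow cytometry; apoptotic cells scored as sub-G1 fraction. Three independent experiments, mean ± SD.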

In assay [11] the test system is HL-60. As to the kind of experiment: Induction of apoptosis in human HL60 cells assessed as DNA fragmentation at 4 uM after 24 hrs using ethidium bromide staining by DNA gel electrophoresis. Type of assay: functional, cell-based. The method, boiled down:
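HL-60 cells treated 24 h; DNA fragmentation resolved by DNA gel electrophoresis and visualized after ethidium bromide staining.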

Calls of active or inactive are those of the source. The rule behind the calls is not given here.

Regarding `COc1ccc(/C=C/C(=O)c2ccc(OCCO[C@H]3O[C@@H]4O[C@]5(C)CC[C@H]6[C@H](C)CC[C@@H]([C@H]3C)[C@@]46OO5)cc2)cc1OC`, the IG50 with HL-60 [1] was 0.09 µM. In addition, half-maximal inhibition in the assay with HL-60 [2] (IC50) was put at 300 nM. In addition, the “growth inhibition (GI)” value in the assay with HL-60 [3] is “inactive”.

Take `COc1cccc2c1C(=O)c1c(O)c3c(c(O)c1C2=O)C[C@@](O)(C(=O)CO)C[C@@H]3O[C@H]1C[C@H](N)[C@H](O)[C@H](C)O1` [DOXORUBICIN]: the IG50 with P388 [4] is 0.019 µM; in the assay with P388 [5], 3.73 µM.

Compound `COc1ccc(/C=C/C(=O)c2ccc(OCCO[C@H]3O[C@@H]4O[C@]5(C)CC[C@H]6[C@H](C)CC[C@@H]([C@H]3C)[C@@]46OO5)cc2)cc1` registered an IG50 with HL-60 [1] of 0.214 µM. Further, the IC50 (in general, the concentration at which inhibition is half-maximal) in the assay on HL-60 [2] stood at 147 nM. In addition, the “growth inhibition (GI)” value with HL-60 [3] was “inactive”.

As for `C[C@H]1[C@H](OC(=O)COc2ccc(C(=O)/C=C/c3ccc(Cl)cc3)cc2)O[C@@H]2O[C@]3(C)CC[C@H]4[C@H](C)CC[C@@H]1[C@@]24OO3`, in the assay with HL-60 [1], the IG50 amounted to 0.276 µM. In the assay with HL-60 [2], this compound gave an IC50 of 537 nM. Moreover, the “growth inhibition (GI)” value in the assay with HL-60 [3] is “inactive”.

With `COc1cc(/C=C/C(=O)c2ccc(OCCO[C@H]3O[C@@H]4O[C@]5(C)CC[C@H]6[C@H](C)CC[C@@H]([C@H]3C)[C@@]46OO5)cc2)cc(OC)c1OC`, the IG50 with HL-60 [1] is 0.07 µM. Also, the IC50 in the assay with HL-60 [2] worked out at 219 nM. Besides, the “growth inhibition (GI)” value in the assay with HL-60 [3] was “inactive”.

Regarding `O=C(/C=C/c1ccccc1)c1ccccc1`, the “growth inhibition (GI)” value in the assay on HL-60 [3] was “inactive”.

With `COc1ccc(/C=C/C(=O)c2ccc(OCC(=O)O[C@@H]3O[C@@H]4O[C@]5(C)CC[C@H]6[C@H](C)CC[C@@H]([C@H]3C)[C@@]46OO5)cc2)cc1`, the IG50 with HL-60 [1] was found to be 0.174 µM. Further, the IC50 with HL-60 [2] is 394 nM. In addition, the “growth inhibition (GI)” value in the assay on HL-60 [3] was “inactive”.

In the assay on HL-60 [1], `C[C@H]1[C@@H](OCCOc2ccc(C(=O)/C=C/c3ccc(Br)cc3)cc2)O[C@@H]2O[C@]3(C)CC[C@H]4[C@H](C)CC[C@@H]1[C@@]24OO3` yielded an IG50 of 0.04 µM. Moreover, the IC50 in the assay with HL-60 [2] was 80 nM. Besides, the “growth inhibition (GI)” value with HL-60 [3] was “inactive”. The Activity in the assay on HL-60 [6] is 50%; in the assay with HL-60 [7], 80%; in the assay on P388 [4], 0.098 µM; in the assay with P388 [5], 0.155 µM. In addition, in the assay on HL-60 [8], the result was Active.

`CCOc1ccc(/C=C/C(=O)c2ccc(OCCO[C@H]3O[C@@H]4O[C@]5(C)CC[C@H]6[C@H](C)CC[C@@H]([C@H]3C)[C@@]46OO5)cc2)cc1` came in with an IG50 in the assay with HL-60 [1] of 0.121 µM. The same compound gave an IC50 with HL-60 [2] of 110 nM. Besides, the “growth inhibition (GI)” value in the assay with HL-60 [3] is “inactive”.

Turning to `COc1cccc(/C=C/C(=O)c2ccc(OCCO[C@H]3O[C@@H]4C[C@]5(C)CC[C@H]6[C@H](C)CC[C@@H]([C@H]3C)[C@@]46OO5)cc2)c1OC`, the IG50 in the assay on HL-60 [1] was 0.079 µM. This compound also returned an IC50 with HL-60 [2] of 194 nM. Also, in the assay with HL-60 [3], the “growth inhibition (GI)” value is “inactive”.

Compound `C[C@H]1[C@@H](OCCOc2ccc(C(=O)/C=C/c3ccccc3Cl)cc2)O[C@@H]2O[C@]3(C)CC[C@H]4[C@H](C)CC[C@@H]1[C@@]24OO3` gave an IG50 in the assay with HL-60 [1] of 0.119 µM. In the assay on HL-60 [2], this compound came in with an IC50 of 136 nM. Besides, in the assay on HL-60 [3], the “growth inhibition (GI)” value was “inactive”.

Turning to `C[C@H]1[C@H](OC(=O)COc2ccc(C(=O)/C=C/c3ccc(Br)cc3)cc2)O[C@@H]2O[C@]3(C)CC[C@H]4[C@H](C)CC[C@@H]1[C@@]24OO3`, in the assay on HL-60 [1], the IG50 came out at 0.314 µM. In addition, the IC50 in the assay with HL-60 [2] worked out at 636 nM. Also, the “growth inhibition (GI)” value in the assay on HL-60 [3] was “inactive”.

With `C[C@H]1[C@@H](OCCOc2ccc(C(=O)/C=C/c3ccc(Cl)cc3)cc2)O[C@@H]2O[C@]3(C)CC[C@H]4[C@H](C)CC[C@@H]1[C@@]24OO3`, in the assay with HL-60 [1], the IG50 was 0.106 µM. For the same compound, the midpoint of inhibition with HL-60 [2], the IC50, lay at 130 nM. Also, in the assay on HL-60 [3], the “growth inhibition (GI)” value was “inactive”.

As to `COc1ccccc1/C=C/C(=O)c1ccc(OCCO[C@H]2O[C@@H]3O[C@]4(C)CC[C@H]5[C@H](C)CC[C@@H]([C@H]2C)[C@@]35OO4)cc1`, in the assay with HL-60 [1], the IG50 is 0.165 µM. In the assay on HL-60 [2], this compound had an IC50 of 134 nM. In addition, the “growth inhibition (GI)” value in the assay with HL-60 [3] is “inactive”.

In the assay with HL-60 [1], `C[C@H]1[C@@H](OCCOc2ccc(C(=O)/C=C/c3ccccc3)cc2)O[C@@H]2O[C@]3(C)CC[C@H]4[C@H](C)CC[C@@H]1[C@@]24OO3` came in with an IG50 of 0.208 µM. Moreover, the midpoint of inhibition in the assay with HL-60 [2], the IC50, lay at 193 nM. The “growth inhibition (GI)” value in the assay on HL-60 [3] was “inactive”.

Compound `C[C@H]1[C@@H](O)O[C@@H]2O[C@@]3(C)CC[C@H]4[C@H](C)CC[C@@H]1[C@@]24OO3` [ARTENIMOL] came in with an IG50 in the assay on HL-60 [1] of 0.73 µM. The IC50 in the assay on HL-60 [2] is 2900 nM. The outcome with HL-60 [9], in the assay on HL-60 [10] and with HL-60 [11] was Active. The results for the Activity in the assay with P388 [4] and in the assay on P388 [5] were 2.3 µM and 1.51 µM, respectively.

In turn, `CCOc1ccc(/C=C/C(=O)c2ccc(OCC(=O)O[C@@H]3O[C@@H]4O[C@]5(C)CC[C@H]6[C@H](C)CC[C@@H]([C@H]3C)[C@@]46OO5)cc2)cc1` displayed an IG50 in the assay with HL-60 [1] of 0.286 µM. In the assay with HL-60 [2], this compound returned an IC50 of 734 nM. For the same compound, in the assay on HL-60 [3], the “growth inhibition (GI)” value is “inactive”.

As to `C[C@H]1[C@@H](OCCOc2ccc(C(=O)/C=C/c3ccc4c(c3)OCO4)cc2)O[C@@H]2O[C@]3(C)CC[C@H]4[C@H](C)CC[C@@H]1[C@@]24OO3`, the results for the IG50 in the assay on HL-60 [1], in the assay on P388 [4] and with P388 [5] were 0.059 µM, 0.096 µM and 0.178 µM, respectively. This compound registered an IC50 in the assay on HL-60 [2] of 89 nM. In addition, the “growth inhibition (GI)” value with HL-60 [3] is “inactive”. Moreover, the results for the Activity in the assay on HL-60 [6] and with HL-60 [7] were 50% and 80%, respectively. Moreover, the outcome in the assay on HL-60 [8] was Active.
